# According to ChEMBL document CHEMBL1156597, “Structure-activity relationship of kahalalide F synthetic analogues” (J Med Chem, 2008):
# Legend:
# LNCaP = experiment: Cytotoxicity against human LNcaP cells after 48 hrs by SRB assay; type: functional; conditions: for CC50: read-out: LC50 (the source's name)
# Method in brief: (§1)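 Cells grown in RPMI 1640 with 10% FBS and penicillin/streptomycin at 37 °C and 5% CO₂, trypsinized, then seeded at 5 × 10³/well. After 18 h drug-free attachment, samples in DMSO/EtOH/PBS (0.5:0.5:99) were added for 48 h continuous exposure. Cells were fixed with cold TCA (1 h, 4 °C) and stained with SRB (10 min). Tris-solubilized stain read at 490 nm. Triplicate wells, mean ± SD; GI₅₀ derived.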
# HeLa = experiment: Cytotoxicity against human HeLa cells after 48 hrs by SRB assay; type: functional; conditions: for CC50: read-out: LC50 (the source's name); method in brief: as §1
# [1] = Cytotoxicity against human HeLa-APL cells after 48 hrs by SRB assay; type: functional; method in brief: as §1
# LoVo = experiment: Cytotoxicity against human LoVo cells after 48 hrs by SRB assay; type: functional; conditions: for CC50: read-out: LC50 (the source's name)
# HT-29 = experiment: Cytotoxicity against human HT29 cells after 48 hrs by SRB assay; type: functional, cell-based; conditions: Homo sapiens, HT-29, 48 h; for CC50: read-out: LC50 (the source's name); method in brief: as §1
# K562 = experiment: Cytotoxicity against human K562 cells after 48 hrs by SRB assay; type: functional; conditions: K562, 48 h; for CC50: read-out: LC50 (the source's name); method in brief: as §1
# DU-145 = experiment: Cytotoxicity against human DU145 cells after 48 hrs by SRB assay; type: functional, cell-based; conditions: Homo sapiens, DU-145, 48 h; for CC50: read-out: LC50 (the source's name); method in brief: as §1
# [2] = Cytotoxicity against human IGROV-ET cells after 48 hrs by SRB assay; type: functional; conditions: for CC50: read-out: LC50 (the source's name); method in brief: as §1
# SK-BR-3 = experiment: Cytotoxicity against human SKBR3 cells after 48 hrs by SRB assay; type: functional; conditions: SK-BR-3, 48 h; for GI50: read-out: GI50; for CC50: read-out: LC50 (the source's name); method in brief: as §1
# PANC-1 = experiment: Cytotoxicity against human PANC1 cells after 48 hrs by SRB assay; type: functional; conditions: PANC-1, 48 h; for CC50: read-out: LC50 (the source's name); method in brief: as §1
# SK-MEL-28 = experiment: Cytotoxicity against human SK-MEL-28 cells after 48 hrs by SRB assay; type: functional, cell-based; conditions: Homo sapiens, SK-MEL-28, 48 h; for CC50: read-out: LC50 (the source's name); method in brief: as §1
# A549 = experiment: Cytotoxicity against human A549 cells after 48 hrs by SRB assay; type: functional, cell-based; conditions: Homo sapiens, A549, 48 h; method in brief: as §1
# [3] = Cytotoxicity against human IGROV cells after 48 hrs by SRB assay; type: functional; conditions: for CC50: read-out: LC50 (the source's name); method in brief: as §1
SMILES,CC50 (LNCaP),CC50 (HeLa),LC50 (concentration giving 50% net cell kill) [1],GI50 (LoVo),TGI (LoVo),CC50 (LoVo),CC50 (HT-29),CC50 (K562),CC50 (DU-145),CC50 [2],TGI (SK-BR-3),GI50 (SK-BR-3),CC50 (SK-BR-3),CC50 (PANC-1),CC50 (SK-MEL-28),LC50 (A549),CC50 [3],GI50 (LNCaP),TGI (LNCaP),GI50 (HeLa),other results
C/C=C1\NC(=O)[C@H](Cc2ccccc2)NC(=O)[C@@H](C(C)C)NC(=O)[C@@H]([C@H](C)CC)NC(=O)[C@H](NC(=O)[C@H](NC(=O)[C@H](CCCN)NC(=O)[C@H]2CCCN2C(=O)[C@H](NC(=O)[C@@H](NC(=O)[C@@H](NC(=O)[C@H](NC(=O)CCCC(C)C)C(C)C)[C@@H](C)O)C(C)C)C(C)C)[C@H](C)CC)CNC(=O)[C@H](C(C)C)NC1=O,1550 nM,1050 nM,1340 nM,11500 nM,9550 nM,4840 nM,895 nM,2460 nM,1670 nM,710 nM,8040 nM,8660 nM,2810 nM,2560 nM,1460 nM,1930 nM,637 nM,–,–,–,–
C/C=C1\NC(=O)[C@H](Cc2ccccc2)NC(=O)[C@@H](C(C)C)NC(=O)[C@@H]([C@H](C)CC)NC(=O)[C@H](NC(=O)[C@H](NC(=O)[C@H](CCCN)NC(=O)[C@H]2CCCN2C(=O)[C@H](NC(=O)[C@H](Cc2ccccc2)NC(=O)[C@@H](NC(=O)[C@H](NC(=O)CCCC(C)C)C(C)C)[C@@H](C)O)C(C)C)[C@H](C)CC)[C@H](C)OC(=O)[C@H](C(C)C)NC1=O,1030 nM,607 nM,768 nM,290 nM,310 nM,333 nM,69.5 nM,1380 nM,785 nM,262 nM,323 nM,325 nM,260 nM,2450 nM,760 nM,960 nM,343 nM,857 nM,941 nM,432 nM,TGI (HeLa): 542 nM; GI50 [1]: 816 nM; TGI [1]: 795 nM; GI50 (K562): 1740 nM; TGI (K562): 1560 nM; GI50 (DU-145): 752 nM; GI50 (DU-145; read-out: GI50): 612 nM; GI50 [2]: 184 nM; GI50 ([2]; read-out: GI50): 194 nM; GI50 (PANC-1): 2540 nM; TGI (PANC-1): 3530 nM; GI50 (SK-MEL-28): 739 nM; GI50 (SK-MEL-28; read-out: GI50): 730 nM; GI50 (A549): 875 nM; GI50 (A549; read-out: GI50): 722 nM; GI50 [3]: 250 nM; GI50 ([3]; read-out: GI50): 337 nM
C/C=C1\NC(=O)[C@H](Cc2ccccc2)NC(=O)[C@@H](C(C)C)NC(=O)[C@@H]([C@H](C)CC)NC(=O)[C@H](NC(=O)[C@H](NC(=O)[C@H](CCCC[N+](C)(C)C)NC(=O)[C@H]2CCCN2C(=O)[C@H](NC(=O)[C@@H](NC(=O)[C@@H](NC(=O)[C@H](NC(=O)CC[C@@H](C)CC)C(C)C)[C@@H](C)O)C(C)C)C(C)C)[C@H](C)CC)[C@H](C)OC(=O)[C@H](C(C)C)NC1=O,1060 nM,689 nM,859 nM,361 nM,353 nM,347 nM,476 nM,2340 nM,880 nM,446 nM,363 nM,372 nM,369 nM,2440 nM,863 nM,1120 nM,391 nM,1060 nM,1060 nM,943 nM,TGI (HeLa): 809 nM; GI50 [1]: 1110 nM; TGI [1]: 979 nM; GI50 (HT-29): 786 nM; TGI (HT-29): 754 nM; GI50 (K562): 1840 nM; TGI (K562): 3310 nM; GI50 (DU-145): 948 nM; GI50 (DU-145; read-out: GI50): 1020 nM; GI50 [2]: 532 nM; GI50 ([2]; read-out: GI50): 639 nM; GI50 (PANC-1): 4160 nM; TGI (PANC-1): 4730 nM; GI50 (SK-MEL-28): 979 nM; GI50 (SK-MEL-28; read-out: GI50): 1110 nM; TGI (A549): 1240 nM; GI50 (A549; read-out: GI50): 1390 nM; GI50 [3]: 470 nM; GI50 ([3]; read-out: GI50): 612 nM
